High-throughput results: PubChem BioAssay, several laboratories
Most compounds without a hit are left out; they make up all but 7.2% or so of the library.
HEK293 NFkB inh = inhibitors of PMA/ionomycin-induced NF-kB reporter, primary screen, antigen receptor NF-kB inhibitor project, cell-based, HEK-293 luciferase reporter, luminescence; HEK-293 NF-kB luciferase reporter; inhibition, % at 3 µM; actives 0.21% (n = 62,000);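 active = inhibition above the mean of all tested compounds plus 3 SD, cut at about 40% in these data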;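 also: 0% = stimulated DMSO wells and 100% = 10 µM reference inhibitor 5653914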
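System: NF-kB luciferase reporter HEK-293 cells | Replication: Single test | Control set: DMSO vs reference inhibitor | Evaluation: % inhibition | Schedule: 1 h pretreatment, 16 h stimulation, 37 °C | Probe or stimulus: PMA with ionomycin | Compound dosing: One dose, 3 µM | Detection: Luciferase luminescence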
BAP1 inh = inhibitors of BAP1 deubiquitinase, primary screen, biochemical, Ub-AMC fluorescence, kinetic | Ubiquitin carboxyl-terminal hydrolase BAP1 (Homo sapiens), Q92560 | recombinant BAP1, Ub-AMC hydrolysis fluorescence kinetic; hits give low values | calls only at 20 µM | actives 0.48% (n = 72,000) | AID 436, 2006;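 active = activity remaining at or below 50% of control, provided the compound also passes the data quality filters; inactive = the rest, including low values that fail the filters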;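 also: 100% = DMSO wells rate and 0% = substrate alone blank rate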
D1 allo mod = D1 CRE-luciferase signal change, two-sided – cell-based, HEK293 D1, dopamine EC30, D1 allosteric modulator project, primary screen | D(1A) dopamine receptor (Homo sapiens), P21728 | AID 641, 2007 | B-score at 10 µM | actives 5.9% (n = 58,000) | dopamine EC30 potentiation; actives deviate in either direction;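 active = luminescence count or its row- and column-corrected plate score outside the 99.7% band of the plate's sample wells, on either side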
DAT uptake mod = changed hDAT dopamine uptake under cocaine IC80, either direction, primary screen, cocaine antagonist project, cell-based, LLC-PK1 hDAT, [14C]-dopamine uptake, MLSMR; Sodium-dependent dopamine transporter (Homo sapiens), Q01959; LLC-PK1 hDAT cells, [14C]-dopamine uptake with cocaine IC80; actives deviate in either direction; B-score at 10 µM; actives 1.3% (n = 110,000);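 active = Z score or B-score, a plate-position-corrected score, falls beyond the plate's 99.7% confidence bounds, in either direction; inactive = both scores lie inside the 99.7% bounds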;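 also: scored against the spread of the other compound wells on the same plate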
M1 antag = antagonists of rat M1 muscarinic receptor; CHO-M1 cells, Fluo-4 calcium, ACh EC80 antagonist mode; hits give low values; B-score at 10 µM; AID 628, 2007; actives 3.4% (n = 64,000);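 active = calcium fluorescence response, raw or row-and-column corrected B-score, differing from the plate sample mean either way at a set confidence level, mostly lower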
Target sequence (P08482 whole entry, looked up): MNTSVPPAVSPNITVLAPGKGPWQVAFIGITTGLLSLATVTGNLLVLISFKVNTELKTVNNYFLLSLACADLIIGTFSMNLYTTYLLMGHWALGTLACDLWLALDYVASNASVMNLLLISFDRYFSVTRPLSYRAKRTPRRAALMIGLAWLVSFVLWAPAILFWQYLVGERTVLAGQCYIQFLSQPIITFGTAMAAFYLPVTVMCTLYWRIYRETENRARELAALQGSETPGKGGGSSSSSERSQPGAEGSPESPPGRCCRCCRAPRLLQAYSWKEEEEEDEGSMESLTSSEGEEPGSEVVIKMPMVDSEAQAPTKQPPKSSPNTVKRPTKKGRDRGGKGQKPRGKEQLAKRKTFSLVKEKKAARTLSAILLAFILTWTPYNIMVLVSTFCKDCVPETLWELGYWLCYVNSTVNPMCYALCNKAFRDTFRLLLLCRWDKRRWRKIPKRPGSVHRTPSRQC
M1 agonist = M1 muscarinic receptor agonists, primary screen, CHO-M1 cells, Fluo-4 calcium, agonist mode; Muscarinic acetylcholine receptor M1; Fluo-4 calcium fluorescence; hits give high values; B-score at 10 µM; actives 3% (n = 64,000);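 active = fluorescence rise, raw or as B-score row- and column-corrected plate score, outside the 99.7% band of its plate's samples, either direction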
Active calls of the source: *; i = inactive; . = no result given; + = active, no number.

SMILES	HEK293 NFkB inh	BAP1 inh	D1 allo mod	DAT uptake mod	M1 antag	M1 agonist
COc1cc(CCC(=O)OCn2nnc3ccccc3c2=O)cc(OC)c1OC	-6	i	0.14	0.24	2.7*	-0.014
COc1ccc(O)c(-c2c(-c3ccc(Cl)cc3)n[nH]c2C)c1	17	i	-0.59	3.7*	-0.86	0.92
CCOC(=O)C1=C(C)NC(SCC(=O)Nc2cc(C)on2)=C(C#N)C1c1cccs1 (stereo not given)	7	i	-5.3*	1.7	0.46	-0.31
Cc1ccc(Cc2c(C)nc3nc(SCC(=O)NCc4ccco4)nn3c2C)cc1	10	.	1.3	-0.042	-0.52	-0.75
CCN(CC)C(=O)/C(=C\c1ccc(Br)cc1)NC(=O)c1ccccc1OC	.	.	.	15*	.	.
OC[C@H]1O[C@@H](n2cnc3c(Nc4ccccc4)ncnc32)C(O)[C@H]1O (stereo not given in full)	.	i	.	.	.	.
O=C(Nc1ccc(F)cc1)N1CCN(c2nc3ccccc3s2)CC1	26	i	0.26	0.46	-0.23	-0.14
Nc1nc(SCC(=O)Nc2cc(-c3ccccc3)nn2-c2ccccc2)n[nH]1	.	.	.	1.4*	.	.
N#Cc1c(N)nc(SCC(=O)c2cc3ccccc3oc2=O)c(C#N)c1-c1cccs1	.	i	.	.	.	.
O=C1CCCC2=C1C(c1cccs1)n1nc(SCc3ccccc3F)nc1N2 (stereo not given)	12	i	-0.09	2.8*	-0.21	-0.61
CC(=O)Nc1ccc2nc(SCc3c(C)cc(C)c(C(C)=O)c3C)sc2c1	.	i	.	.	.	.
COc1ccc(C(=O)Nc2cc3cccc([N+](=O)[O-])c3oc2=O)c(Cl)c1	.	i	.	.	.	.
Cc1ccc(S(=O)(=O)N2CCOCC2)cc1C(=O)N1C(=O)c2cccc(N)c2C1=O	8	i	0.52	-6.5*	0.082	2.8
O=C(Nc1cccc2ccccc12)c1cccc(N=Cc2cc(Cl)ccc2O)c1	.	i	.	.	.	.
C=C(C)COc1ccc(-c2nc(N)ncc2-c2ccc(OC)cc2)c(O)c1	20	i	3.4*	0.63	0.79	0.27
CCCc1[nH]n(-c2nc3ccccc3s2)c(=O)c1C=NCC(C)C	.	.	.	4.4*	.	.
Cc1c(-n2c(CN3C(=O)c4ccccc4C3=O)nc3ccccc3c2=O)c(=O)n(-c2ccccc2)n1C	7	i	-1.8	0.83	1.5*	-1.5
CCCCn1c(=O)[nH]c(=O)c2c1nc(CN1C(=O)c3ccccc3S1(=O)=O)n2CCC	2	i	9.8*	1.9	0.47	-0.41
COc1ccccc1NC(=O)c1ccccc1NC(=O)c1ccc(C)cc1	.	i	.	.	.	.
O=C(CCCNS(=O)(=O)c1cccc2nsnc12)NCCc1ccccc1	9	i	-4*	0.3	0.0035	-1.2
COc1ccc(NC(=O)Nc2cc(C)ccc2OC(F)F)c(OC)c1	12	i	-0.5	0.47	2*	1.4
O=C(COc1ccc(-n2cnnn2)cc1)NC(=O)NCc1ccccc1	21	i	-4.4*	0.25	0.47	-0.77
C[C@H]1O[C@@H](O[C@H]2[C@@H](O)C[C@H](O[C@H]3[C@@H](O)C[C@H](O[C@H]4CC[C@@]5(C)[C@H](CC[C@@H]6[C@@H]5C[C@@H](O)[C@]5(C)[C@@H](C7=CC(=O)OC7)CC[C@]65O)C4)O[C@@H]3C)O[C@@H]2C)C[C@H](O)[C@@H]1O	.	.	.	-6.2*	.	.
CCN1C(=O)c2cccc3c(NC(=O)c4cccc(F)c4)ccc1c23	.	i	.	.	.	.
Nc1ccc(-c2nc3ccc(N)cc3o2)cc1	-15	.	-3.1*	0.92	-0.92	-0.68
SMILES	HEK293 NFkB inh	BAP1 inh	D1 allo mod	DAT uptake mod	M1 antag	M1 agonist
CCN(CC(=O)Nc1c(C(=O)OC)[nH]c2ccc(Cl)cc12)c1ccc2c(c1)OCO2	9	i	1.5	1.4	-0.22	-0.47
COc1ccc(C2C3=C(CC(C)(C)CC3=O)Nc3cc4c(cc32)OCO4)cc1 (stereo not given)	.	.	.	2.5*	.	.
Cc1c(C(=O)OCCOc2ccccc2)[nH]c2c1C(=O)CCC2	-24	i	-3.8*	1.1	-1.9	-2.2
CCN1CC2=C(OC(N)=C(C#N)C2c2cccs2)/C(=C/c2cccs2)C1 (stereo not given)	15	i	-2.7*	0.21	-0.21	0.62
Cc1ccc(S(=O)(=O)N2CCN(S(C)(=O)=O)CC2)cc1	.	.	.	-0.65	.	.
Cc1ccc(SCc2cn3c(C)csc3n2)cc1	-17	i	-4.6*	0.45	-0.12	0.35
C=CCc1ccccc1OCC(O)CN1CCN(c2ccccc2OC)CC1 (stereo not given)	10	.	-6.1*	-0.71	-0.62	0.68
O=C(Nc1ccc(N2CCCCC2)c(C(=O)O)c1)c1ccco1	5	i	0.099	-1.6	0.21	0.51
c1ccc(OCCSc2nnc3sc4ccccc4n23)cc1	-13	i	-6*	0.028	-0.55	-0.49
COC(=O)c1ccc(C(=O)OCCCc2nc3ccc([N+](=O)[O-])cc3[nH]2)cc1	.	i	.	.	.	.
O=C(c1ccc([N+](=O)[O-])cc1)N(Cc1ccc(Br)cc1)N1C(=O)CCCC1=O	.	.	.	-7.4*	.	.
Cc1ccc(-c2csc(NC(=O)c3ccc(S(=O)(=O)N(C)C)cc3)n2)cc1	.	i	.	.	.	.
C=CCNC(=O)C(Cc1ccccc1)C(=O)OCC (stereo not given)	.	i	.	.	.	.
COc1ccc(NC(=O)CC2C(=O)N(C)C(=S)N2CCc2ccc(Cl)cc2)cc1 (stereo not given)	.	i	.	.	.	.
CC1CCc2nc3ccc(S(=O)(=O)N4CCC(C(=O)NC5CCCC5)CC4)cc3c(C(=O)O)c2C1 (stereo not given)	16	i	.	-0.44	0.05	0.33
CCCCCCn1c(SCCOC)nc2c1c(=O)[nH]c(=O)n2C	14	i	9.4*	-0.34	0.17	-0.28
CCOC(=O)C1CCCN(CC(=O)Nc2c(C(=O)OC)[nH]c3ccc(C)cc23)C1 (stereo not given)	1	i	0.24	1.9	0.0041	0.23
O=C1c2cccc([N+](=O)[O-])c2C(=O)N1c1ccccn1	.	i	.	.	.	.
O=C(Cn1cc2c(n1)CCCC2)NCCCN1CCCC1	5	i	-0.61	-0.025	0.19	-0.19
COc1ccc(C2CC(C(F)(F)F)n3nc(C(=O)Nc4cccnc4Cl)c(Cl)c3N2)cc1OC (stereo not given)	.	i	.	.	.	.
COCC(=O)n1nc(NCc2ccc(OC)cc2)nc1NCc1ccc(OC)cc1	15	i	1.5	0.53	1.2	0.82
O=c1[nH]c(C=Cc2ccccc2)c([N+](=O)[O-])c(=O)[nH]1	.	i	.	.	.	.
Cc1nc2ccc(-c3ccccc3)cc2o1	7	i	-0.0071	0.82*	0.54	-0.14
COc1ccccc1N=c1scc(-c2ccc3c(c2)NC(=O)CO3)n1CC1CCCO1 (stereo not given)	6	i	-2.8*	0.55	-0.27	2.8
O=C(Nc1nc2c(s1)CCCC2)c1ccc(Br)s1	-63	.	-4.4*	-0.16	-1.1	0.12
SMILES	HEK293 NFkB inh	BAP1 inh	D1 allo mod	DAT uptake mod	M1 antag	M1 agonist
CCc1cccc(NC(=O)c2ccc(Br)o2)c1	10	i	-1.2	4.9*	0.41	-0.069
CCCCn1c(-c2cccs2)nc2nc3ccccc3nc21	.	.	.	0.64	.	.
CCOC(=O)Cn1cc(C(=O)C2CC2)c2ccccc21	2	i	0.0048	-1.1	-0.23	0.84
COc1ccc(N)cc1C#N	6	i	0.5	-0.51	0.12	0.85
CCOC(=O)c1csc(NC(=O)c2ccccc2)n1	-29	i	-1.9	0.97	0.58	0.35
O=S1(=O)C=C(Sc2nc3ccccc3s2)c2ccccc21	46*	i	-3.7*	-0.63	-0.95	-0.74
O=C(Nc1ccc(NC(=O)c2ccco2)nc1)c1ccccn1	-21	.	-4.1*	0.21	1.3	1.6
